Converted amounts (≈) assume the structure as drawn.
Assays:
Type in all cases: functional
[1] = target: DNA gyrase (Escherichia coli) (UniProt P0AES6+P0AES4); assay: Minimum inhibitory concentration against Escherichia coli DNA-gyrase in supercoiling assay
[2] = test system: Enterobacter cloacae; assay: Antibacterial activity was determined against gram negative organism, Enterobacter cloacae MA2646; conditions: Enterobacter cloacae; read-out: MIC
[3] = test system: Escherichia coli; assay: Antibacterial activity was determined against gram negative organism, Escherichia coli vogel; conditions: Escherichia coli; read-out: MIC
In short: (§1)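 MIC (µg/mL) by standard microtitration against a panel of 10 Gram-positive and Gram-negative organisms; values averaged from multiple experiments.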

[4] = test system: Bacteria; assay: MIC ratio measured as the mean MICs of gram-negative bacteria
In short: (§2)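 Geometric mean of the microtitration MICs (µg/mL) over the Gram-negative organisms, and separately over the Gram-positive organisms, of the 10-strain panel; individual MICs averaged from multiple experiments.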

[5] = test system: Bacteria; assay: MIC ratio measured as the mean MICs of gram-positive bacteria; in short: as §2
[6] = test system: Klebsiella pneumoniae; assay: Antibacterial activity was determined against gram negative organism, Klebsiella pneumoniae MGH-2; conditions: Klebsiella pneumoniae; read-out: MIC; in short: as §1
[7] = test system: Pseudomonas aeruginosa; assay: Antibacterial activity was determined against gram negative organism, Pseudomonas aeruginosa UI-18; conditions: Pseudomonas aeruginosa; read-out: MIC; in short: as §1
[8] = test system: Bacteria; assay: Antibacterial activity was determined against gram negative organism, Providencia rettgeri. M1771; conditions: Bacteria; read-out: MIC; in short: as §1
[9] = test system: Staphylococcus aureus; assay: Antibacterial activity was determined against gram positive organism, Staphylococcus aureus H228; conditions: Staphylococcus aureus; read-out: MIC; in short: as §1
[10] = test system: Streptococcus pneumoniae; assay: Antibacterial activity was determined against gram positive organism, Streptococcus pneumoniae SV-1; conditions: Streptococcus pneumoniae; read-out: MIC; in short: as §1
[11] = test system: Enterococcus faecalis; assay: Antibacterial activity was determined against gram positive organism, Streptococcus faecalis MGH-2; conditions: Enterococcus faecalis; read-out: MIC; in short: as §1
[12] = test system: Staphylococcus aureus; assay: Antibacterial activity was determined against gram positive organism, Staphylococcus aureus UC76; in short: as §1
[13] = test system: Streptococcus pyogenes; assay: Antibacterial activity was determined against gram positive organism, Streptococcus pyogenes C203; conditions: Streptococcus pyogenes; read-out: MIC; in short: as §1
[14] = Staphylococcus aureus, read-out: MIC

SMILES | MIC [1] [µg/mL] | MIC [2] [µg/mL] | MIC [3] [µg/mL] | Geometric mean MIC over Gram-negative bacteria (µg/mL) [4] | Geometric mean MIC over Gram-positive bacteria (µg/mL) [5] | MIC [6] [µg/mL] | MIC [7] [µg/mL] | MIC [8] [µg/mL] | MIC [9] [µg/mL] | MIC [10] [µg/mL] | MIC [11] [µg/mL] | MIC [12, 14] [µg/mL] | MIC [13] [µg/mL] | MIC [12] [µg/mL]
CCn1cc(C(=O)O)c(=O)c2c(N)c(F)c(N3CC(C)NC(C)C3)c(Cl)c21 (configuration not stated) | 7.5 (≈ 18.9 µM) | 1.6 (≈ 4.03 µM) | 1.6 (≈ 4.03 µM) | 4.18 | 8.27 | 6.3 (≈ 15.9 µM) | 12.5 (≈ 31.5 µM) | 6.3 (≈ 15.9 µM) | 3.1 (≈ 7.81 µM) | 25 (≈ 63 µM) | 12.5 (≈ 31.5 µM) | 1.6 (≈ 4.03 µM) | 25 (≈ 63 µM) | 
CCNCC1CCN(c2cc3c(c(N)c2F)c(=O)c(C(=O)O)cn3CC)C1 (configuration not stated) | 7.5 (≈ 19.9 µM) | 1.6 (≈ 4.25 µM) | 0.8 (≈ 2.13 µM) | 4.15 | 0.46 | 3.1 (≈ 8.24 µM) | 25 (≈ 66.4 µM) | 12.5 (≈ 33.2 µM) | 0.8 (≈ 2.13 µM) | 0.4 (≈ 1.06 µM) | 0.8 (≈ 2.13 µM) | 0.1 (≈ 0.266 µM) | 0.8 (≈ 2.13 µM) | 
CCn1cc(C(=O)O)c(=O)c2cc(F)c(N3CCC(N)C3)c(Cl)c21 (configuration not stated) | 2.5 (≈ 7.07 µM) | 0.05 (≈ 0.141 µM) | 0.05 (≈ 0.141 µM) | 0.13 | 0.3 | 0.1 (≈ 0.283 µM) | 0.8 (≈ 2.26 µM) | 0.2 (≈ 0.565 µM) | 0.4 (≈ 1.13 µM) | 0.4 (≈ 1.13 µM) | 0.4 (≈ 1.13 µM) |  | 0.4 (≈ 1.13 µM) | 0.1 (≈ 0.283 µM)
CCn1cc(C(=O)O)c(=O)c2c(O)c(F)c(N3CC(C)NC(C)C3)c(F)c21 (configuration not stated) | 5 (≈ 13.1 µM) | 0.8 (≈ 2.1 µM) | 0.8 (≈ 2.1 µM) | 2.41 | 16.49 | 1.6 (≈ 4.2 µM) | 12.5 (≈ 32.8 µM) | 6.3 (≈ 16.5 µM) | 6.3 (≈ 16.5 µM) | 50 (≈ 131 µM) | 25 (≈ 65.6 µM) | 3.1 (≈ 8.13 µM) | 50 (≈ 131 µM) | 
CCn1cc(C(=O)O)c(=O)c2c(O)c(F)c(N3CCC(N)C3)c(F)c21 (configuration not stated) | 2.5 (≈ 7.08 µM) | 0.2 (≈ 0.566 µM) | 0.2 (≈ 0.566 µM) | 0.35 | 1.2 | 0.4 (≈ 1.13 µM) | 0.8 (≈ 2.26 µM) | 0.4 (≈ 1.13 µM) | 1.6 (≈ 4.53 µM) | 1.6 (≈ 4.53 µM) | 3.1 (≈ 8.77 µM) | 0.2 (≈ 0.566 µM) | 1.6 (≈ 4.53 µM) | 

Further lines, results first:

MIC [1] [µg/mL] | MIC [2] [µg/mL] | MIC [3] [µg/mL] | Geometric mean MIC over Gram-negative bacteria (µg/mL) [4] | Geometric mean MIC over Gram-positive bacteria (µg/mL) [5] | MIC [6] [µg/mL] | MIC [7] [µg/mL] | MIC [8] [µg/mL] | MIC [9] [µg/mL] | MIC [10] [µg/mL] | MIC [11] [µg/mL] | MIC [12, 14] [µg/mL] | MIC [13] [µg/mL] | MIC [12] [µg/mL] | SMILES
5 (≈ 13.6 µM) | 0.2 (≈ 0.544 µM) | 0.2 (≈ 0.544 µM) | 0.6 | 1.8 | 0.4 (≈ 1.09 µM) | 6.3 (≈ 17.1 µM) | 0.8 (≈ 2.18 µM) | 1.6 (≈ 4.35 µM) | 3.1 (≈ 8.43 µM) | 3.1 (≈ 8.43 µM) |  | 3.1 (≈ 8.43 µM) | 0.4 (≈ 1.09 µM) | CCn1cc(C(=O)O)c(=O)c2cc(F)c(N3CCNC(C)C3)c(Cl)c21 (configuration not stated)
2.5 (≈ 7.41 µM) | 0.1 (≈ 0.296 µM) | 0.1 (≈ 0.296 µM) | 0.17 | 0.27 | 0.2 (≈ 0.593 µM) | 0.4 (≈ 1.19 µM) | 0.2 (≈ 0.593 µM) | 0.4 (≈ 1.19 µM) | 0.4 (≈ 1.19 µM) | 0.4 (≈ 1.19 µM) |  | 0.2 (≈ 0.593 µM) | 0.1 (≈ 0.296 µM) | CCn1cc(C(=O)O)c(=O)c2cc(F)c(N3CCC(N)C3)c(F)c21 (configuration not stated)
5 (≈ 13.1 µM) | 3.1 (≈ 8.12 µM) | 1.6 (≈ 4.19 µM) | 4.14 | 6.27 | 3.1 (≈ 8.12 µM) | 12.5 (≈ 32.7 µM) | 6.3 (≈ 16.5 µM) | 3.1 (≈ 8.12 µM) | 12.5 (≈ 32.7 µM) | 12.5 (≈ 32.7 µM) |  | 12.5 (≈ 32.7 µM) | 1.6 (≈ 4.19 µM) | CCn1cc(C(=O)O)c(=O)c2cc(F)c(N3CC(C)NC(C)C3)c(Cl)c21 (configuration not stated)
2.5 (≈ 7.12 µM) | 0.1 (≈ 0.285 µM) | 0.1 (≈ 0.285 µM) | 0.26 | 1.58 | 0.2 (≈ 0.569 µM) | 1.6 (≈ 4.55 µM) | 0.4 (≈ 1.14 µM) | 1.6 (≈ 4.55 µM) | 1.6 (≈ 4.55 µM) | 3.1 (≈ 8.82 µM) |  | 3.1 (≈ 8.82 µM) | 0.4 (≈ 1.14 µM) | CCn1cc(C(=O)O)c(=O)c2cc(F)c(N3CCNC(C)C3)c(F)c21 (configuration not stated) [LOMEFLOXACIN]
